Bridge positions count the residues as written; N and C are the ends. Square brackets hold non-standard residues; d marks the D form. Peptide text beside a SMILES is read from it. NMeW = CN[C@@H](Cc1c[nH]c2ccccc12)C(=O)O; NMeY = CN[C@@H](Cc1ccc(O)cc1)C(=O)O; NMeF = CN[C@@H](Cc1ccccc1)C(=O)O; NMeK = CN[C@@H](CCCCN)C(=O)O; NMeC = CN[C@@H](CS)C(=O)O
Experiments:
Urotensin-2 receptor [1] = biological target: T1, Urotensin-2 receptor (Homo sapiens, UniProt Q9UKP6); assay: Agonist activity at urotensin 2 receptor (unknown origin) expressed in HEK293 cells co-expressing Gq-polycistronic BRET biosensor assessed as induction of Gq activation measured for 5 mins by luminescence detection based BRET assay; format: cell-based
T1 sequence (Q9UKP6 whole entry): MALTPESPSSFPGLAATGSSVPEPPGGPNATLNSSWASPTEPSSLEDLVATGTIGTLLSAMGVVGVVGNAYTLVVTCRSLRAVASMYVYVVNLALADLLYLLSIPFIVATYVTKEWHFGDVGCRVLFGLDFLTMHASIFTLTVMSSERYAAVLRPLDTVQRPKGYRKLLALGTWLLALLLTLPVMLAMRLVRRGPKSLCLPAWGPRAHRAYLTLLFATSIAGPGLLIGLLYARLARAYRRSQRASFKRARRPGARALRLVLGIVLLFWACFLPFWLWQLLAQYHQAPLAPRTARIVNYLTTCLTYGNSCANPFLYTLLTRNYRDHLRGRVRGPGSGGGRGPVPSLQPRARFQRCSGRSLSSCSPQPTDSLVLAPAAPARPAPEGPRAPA

Urotensin-2 receptor [2] = biological target: T2, Urotensin-2 receptor (Rattus norvegicus, UniProt P49684); assay: Agonist activity at urotensin 2 receptor in Sprague-Dawley rat thoracic aortic ring assessed as induction of contraction relative to KCl-induced contraction
T2 sequence (P49684 whole entry): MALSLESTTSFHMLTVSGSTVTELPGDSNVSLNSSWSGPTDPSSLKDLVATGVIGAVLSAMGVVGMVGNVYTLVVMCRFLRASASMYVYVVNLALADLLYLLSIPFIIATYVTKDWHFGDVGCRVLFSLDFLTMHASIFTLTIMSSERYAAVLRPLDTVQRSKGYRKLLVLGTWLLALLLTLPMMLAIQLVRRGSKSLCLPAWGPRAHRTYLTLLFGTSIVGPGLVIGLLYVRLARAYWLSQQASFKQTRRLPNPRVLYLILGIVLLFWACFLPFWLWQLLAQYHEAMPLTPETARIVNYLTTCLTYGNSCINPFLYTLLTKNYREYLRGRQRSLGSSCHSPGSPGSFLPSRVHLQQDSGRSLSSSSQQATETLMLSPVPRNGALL
How it was run: (§1)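 Male Sprague-Dawley rats, 250-300 g. Aortic rings were held in a 5-mL organ bath of oxygenated Krebs-Henseleit buffer. Each vessel was first challenged with KCl, 40 mM final in the bath. Peptides were added cumulatively from 10−11 to 10−5 M. Each contraction was taken as a percentage of the KCl response, divided by the response to hU-II (10−7 M).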

Urotensin-2 receptor [3] = biological target: T1, Urotensin-2 receptor; assay: Displacement of [125I]-URP or human [125I[-urotensin-2 from human urotensin 2 receptor expressed in HEK293 or CHOK1 cells after 2 hrs by gamma-counting assay; format: cell-based
[4] = biological target: T3, Urotensin-2 receptor (Rattus norvegicus) (UniProt P49684); assay: Agonist activity at urotensin 2 receptor in Sprague-Dawley rat thoracic aortic ring assessed as induction of contraction relative to urotensin-2; how it was run: as §1
T3 sequence (whole entry): T2 sequence (P49684 whole entry)

[5] = biological target: T3, Urotensin-2 receptor (Rattus norvegicus); assay: Agonist activity at urotensin 2 receptor in Sprague-Dawley rat thoracic aortic ring assessed as induction of contraction at 10 uM relative to KCl-induced contraction; how it was run: as §1

Row | Compound | EC50 (Urotensin-2 receptor [1]) | EC50 (Urotensin-2 receptor [2]) | Ki (Urotensin-2 receptor [3]) | Emax [4] | Activity [5]
1 | CC(C)[C@H](NC(=O)[C@@H]1CSSC[C@H](NC(=O)[C@@H](N)CC(=O)O)C(=O)N[C@@H](Cc2ccccc2)C(=O)N[C@@H](Cc2c[nH]c3ccccc23)C(=O)N[C@@H](CCCCN)C(=O)N[C@@H](Cc2ccc(O)cc2)C(=O)N1)C(=O)O (H-DCFWKYCV-OH; disulfide 2-7) | 1.86 nM | 5.25 nM | 4.57 nM |  | 
2 | CC(C)[C@H](NC(=O)[C@@H]1CSSC[C@H](N(C)C(=O)[C@@H](N)CC(=O)O)C(=O)N[C@@H](Cc2ccccc2)C(=O)N[C@@H](Cc2c[nH]c3ccccc23)C(=O)N[C@@H](CCCCN)C(=O)N[C@@H](Cc2ccc(O)cc2)C(=O)N1)C(=O)O (H-D[NMeC]FWKYCV-OH; disulfide 2-7) |  | 4.47 nM | 2.95 nM | 101% | 
3 | CC(C)[C@H](NC(=O)[C@@H]1CSSC[C@H](NC(=O)[C@H](CC(=O)O)NC(=O)[C@@H]2CCCN2C(=O)[C@@H](NC(=O)[C@@H](N)CCC(=O)O)[C@@H](C)O)C(=O)N[C@@H](Cc2ccccc2)C(=O)N[C@@H](Cc2c[nH]c3ccccc23)C(=O)N[C@@H](CCCCN)C(=O)N(C)[C@@H](Cc2ccc(O)cc2)C(=O)N1)C(=O)O |  |  | 2140 nM |  | 71%
4 | CC(C)[C@H](NC(=O)[C@@H]1CSSC[C@H](NC(=O)[C@@H](N)CC(=O)O)C(=O)N[C@@H](Cc2ccccc2)C(=O)N[C@@H](Cc2c[nH]c3ccccc23)C(=O)N[C@@H](CCCCN)C(=O)N(C)[C@@H](Cc2ccc(O)cc2)C(=O)N1)C(=O)O (H-DCFWK[NMeY]CV-OH; disulfide 2-7) |  |  | > 10000 nM |  | 44%
5 | CC(C)[C@H](NC(=O)[C@@H]1CSSC[C@H](NC(=O)[C@H](C)N)C(=O)N[C@@H](Cc2ccccc2)C(=O)N[C@@H](Cc2c[nH]c3ccccc23)C(=O)N[C@@H](CCCCN)C(=O)N[C@@H](Cc2ccc(O)cc2)C(=O)N1C)C(=O)O | 5.25 nM | 9.55 nM | 3.55 nM | 44% | 
6 | CC(C)[C@H](NC(=O)[C@@H]1CSSC[C@H](NC(=O)[C@H](CC(=O)O)NC(=O)[C@@H]2CCCN2C(=O)[C@@H](NC(=O)[C@@H](N)CCC(=O)O)[C@@H](C)O)C(=O)N[C@@H](Cc2ccccc2)C(=O)N[C@@H](Cc2c[nH]c3ccccc23)C(=O)N[C@@H](CCCCN)C(=O)N[C@@H](Cc2ccc(O)cc2)C(=O)N1)C(=O)O [UROTENSIN-II] |  | 3.02 nM |  |  | 
7 | CC(C)[C@H](NC(=O)[C@@H]1CSSC[C@H](NC(=O)[C@@H](N)CC(=O)O)C(=O)N[C@@H](Cc2ccccc2)C(=O)N[C@@H](Cc2c[nH]c3ccccc23)C(=O)N(C)[C@@H](CCCCN)C(=O)N[C@@H](Cc2ccc(O)cc2)C(=O)N1)C(=O)O (H-DCFW[NMeK]YCV-OH; disulfide 2-7) |  |  | > 10000 nM |  | 42%
8 | CC(C)[C@H](NC(=O)[C@@H]1CSSC[C@H](NC(=O)[C@H](CC(=O)O)NC(=O)[C@@H]2CCCN2C(=O)[C@@H](NC(=O)[C@@H](N)CCC(=O)O)[C@@H](C)O)C(=O)N(C)[C@@H](Cc2ccccc2)C(=O)N[C@@H](Cc2c[nH]c3ccccc23)C(=O)N[C@@H](CCCCN)C(=O)N[C@@H](Cc2ccc(O)cc2)C(=O)N1)C(=O)O | 22.4 nM | 200 nM | 813 nM | 96% | 
9 | CC(C)[C@H](NC(=O)[C@@H]1CSSC[C@H](NC(=O)[C@H](CC(=O)O)NC(=O)[C@@H]2CCCN2C(=O)[C@@H](NC(=O)[C@@H](N)CCC(=O)O)[C@@H](C)O)C(=O)N[C@@H](Cc2ccccc2)C(=O)N(C)[C@@H](Cc2c[nH]c3ccccc23)C(=O)N[C@@H](CCCCN)C(=O)N[C@@H](Cc2ccc(O)cc2)C(=O)N1)C(=O)O | 5.62 nM | 5.75 nM | 20.4 nM | 97% | 
10 | CC(C)[C@H](NC(=O)[C@@H]1CSSC[C@H](NC(=O)[C@H](CC(=O)O)NC(=O)[C@@H]2CCCN2C(=O)[C@@H](NC(=O)[C@@H](N)CCC(=O)O)[C@@H](C)O)C(=O)N[C@@H](Cc2ccccc2)C(=O)N[C@@H](Cc2c[nH]c3ccccc23)C(=O)N(C)[C@@H](CCCCN)C(=O)N[C@@H](Cc2ccc(O)cc2)C(=O)N1)C(=O)O |  |  | 2090 nM |  | 72%
11 | CC(C)[C@H](NC(=O)[C@@H]1CSSC[C@H](NC(=O)[C@H](C)N)C(=O)N[C@@H](Cc2ccccc2)C(=O)N[C@@H](Cc2c[nH]c3ccccc23)C(=O)N[C@@H](CCCCN)C(=O)N(C)[C@@H](Cc2ccc(O)cc2)C(=O)N1)C(=O)O |  |  | 5370 nM |  | 16%
12 | CC(C)[C@H](NC(=O)[C@@H]1CSSC[C@H](NC(=O)[C@H](CC(=O)O)NC(=O)[C@@H]2CCCN2C(=O)[C@@H](NC(=O)[C@@H](N)CCC(=O)O)[C@@H](C)O)C(=O)N[C@@H](Cc2ccccc2)C(=O)N[C@@H](Cc2c[nH]c3ccccc23)C(=O)N[C@@H](CCCCN)C(=O)N[C@@H](Cc2ccc(O)cc2)C(=O)N1C)C(=O)O | 2.69 nM | 24.5 nM | 22.9 nM | 105% | 
13 | CC(C)[C@H](NC(=O)[C@@H]1CSSC[C@H](N(C)C(=O)[C@H](C)N)C(=O)N[C@@H](Cc2ccccc2)C(=O)N[C@@H](Cc2c[nH]c3ccccc23)C(=O)N[C@@H](CCCCN)C(=O)N[C@@H](Cc2ccc(O)cc2)C(=O)N1)C(=O)O |  | 4.9 nM | 1.74 nM | 110% | 
14 | CC(C)[C@H](NC(=O)[C@@H]1CSSC[C@H](NC(=O)[C@@H](N)CC(=O)O)C(=O)N[C@@H](Cc2ccccc2)C(=O)N(C)[C@@H](Cc2c[nH]c3ccccc23)C(=O)N[C@@H](CCCCN)C(=O)N[C@@H](Cc2ccc(O)cc2)C(=O)N1)C(=O)O (H-DCF[NMeW]KYCV-OH; disulfide 2-7) | 3.63 nM | 3.39 nM | 1.74 nM | 105% | 
15 | CC(C)[C@H](NC(=O)[C@@H]1CSSC[C@H](N(C)C(=O)[C@H](CC(=O)O)NC(=O)[C@@H]2CCCN2C(=O)[C@@H](NC(=O)[C@@H](N)CCC(=O)O)[C@@H](C)O)C(=O)N[C@@H](Cc2ccccc2)C(=O)N[C@@H](Cc2c[nH]c3ccccc23)C(=O)N[C@@H](CCCCN)C(=O)N[C@@H](Cc2ccc(O)cc2)C(=O)N1)C(=O)O |  | 9.77 nM | 49 nM | 112% | 
16 | CC(C)[C@H](NC(=O)[C@@H]1CSSC[C@H](NC(=O)[C@@H](N)CC(=O)O)C(=O)N[C@@H](Cc2ccccc2)C(=O)N[C@@H](Cc2c[nH]c3ccccc23)C(=O)N[C@@H](CCCCN)C(=O)N[C@@H](Cc2ccc(O)cc2)C(=O)N1C)C(=O)O (H-DCFWKY[NMeC]V-OH; disulfide 2-7) | 4.68 nM | 5.25 nM | 3.55 nM | 95% | 
17 | CC(C)[C@H](NC(=O)[C@@H]1CSSC[C@H](NC(=O)[C@H](C)N)C(=O)N[C@@H](Cc2ccccc2)C(=O)N(C)[C@@H](Cc2c[nH]c3ccccc23)C(=O)N[C@@H](CCCCN)C(=O)N[C@@H](Cc2ccc(O)cc2)C(=O)N1)C(=O)O | 13.8 nM | 83.2 nM | 2.19 nM | 35% | 
18 | CC(C)[C@H](NC(=O)[C@@H]1CSSC[C@H](NC(=O)[C@H](C)N)C(=O)N[C@@H](Cc2ccccc2)C(=O)N[C@@H](Cc2c[nH]c3ccccc23)C(=O)N[C@@H](CCCCN)C(=O)N[C@@H](Cc2ccc(O)cc2)C(=O)N1)C(=O)O | 2.69 nM | 7.76 nM | 6.31 nM | 116% | 
19 | CC(C)[C@H](NC(=O)[C@@H]1CSSC[C@H](NC(=O)[C@@H](N)CC(=O)O)C(=O)N(C)[C@@H](Cc2ccccc2)C(=O)N[C@@H](Cc2c[nH]c3ccccc23)C(=O)N[C@@H](CCCCN)C(=O)N[C@@H](Cc2ccc(O)cc2)C(=O)N1)C(=O)O (H-DC[NMeF]WKYCV-OH; disulfide 2-7) | 18.6 nM | 537 nM | 229 nM | 98% | 

From ChEMBL document CHEMBL4368906 (J Med Chem, 2019)
